Test system: HFF
Assay: Inhibitory concentration against the growth of Toxoplasma gondii overexpressing FPPS enzyme in human foreskin fibroblast monolayer cells; (control = 0.62 uM, experiment 1)
Format: functional, cell-based
Details: not given
Procedure, shortened: (§1)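 FPPS-overexpressing T. gondii line: 2F clone tachyzoites (beta-galactosidase) electroporated with 50 µg ptubTgFPPS-FLAG/sagCAT. Stable lines were selected with 20 µM chloramphenicol and cloned by limiting dilution, giving 4-5-fold more FPPS by Western blot. Assay: compounds serially diluted in medium on confluent HFF; 10^4 tachyzoites/mL (filtered 3 µm, needle-passed); 48 h at 37 °C. Lysis, then CPRG read at 570 nm; IC50 from rectangular hyperbolic fit of % inhibition.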

Compound | IC50 [µM]
CCCCCCCCCC(O)(P(=O)(O)O)P(=O)(O)O | 1.9

Test system: HFF
Assay: Inhibitory concentration against the growth of Toxoplasma gondii overexpressing FPPS enzyme in human foreskin fibroblast monolayer cells; (control = 0.79 uM, experiment 3)
Format: functional, cell-based
Details: not given
Procedure, shortened: as §1

Compound | IC50 [µM]
O=P(O)(O)C(O)(Cn1ccnc1)P(=O)(O)O [ZOLEDRONIC ACID] | 7.8

Test system: not listed separately
Assay: Therapeutic index (TI) value as ratio of lethal dose (LD50) to the inhibitory concentration (IC50)
Format: cell-based
Details: human, KB cells; read-out: TI

Compound | selectivity ratio
O=P(O)(O)C(N1CCCCCC1)P(=O)(O)O [N-(HEXAMETHYLENEIMINO)METHYLENEBISPHOSPHONIC ACID] | > 12.2
NCCCCCC(O)(P(=O)(O)O)P(=O)(O)O [NERIDRONIC ACID] | 11.4
Cc1ccnc(NC(P(=O)(O)O)P(=O)(O)O)c1 | 2.32
O=P(O)(O)C(O)(Cc1ccncc1)P(=O)(O)O | 48.9
O=P(O)(O)C(NC1CC1)P(=O)(O)O [(CYCLOPROPYLAMINO)METHYLENEDIPHOSPHONIC ACID] | 10.7
O=P(O)(O)C(N1CCSCC1)P(=O)(O)O [THIOMORPHOLINOMETHYLENEDIPHOSPHONIC ACID] | > 6.73
O=P(O)(O)C(Nc1ccccn1)P(=O)(O)O | 10.4
CCCCN(CC)C(P(=O)(O)O)P(=O)(O)O [(BUTYL(ETHYL)AMINO)METHYLENEDIPHOSPHONIC ACID] | > 7.99
O=P(O)(O)C(Nc1nccc2ccccc12)P(=O)(O)O | 32.2
O=P(O)(O)C(NC1CCCCCC1)P(=O)(O)O [INCADRONIC ACID] | 4.19
O=P(O)(O)C(Nc1ccnc(O)c1)P(=O)(O)O | 14.8
CCCCCCCCCC(O)(P(=O)(O)O)P(=O)(O)O | > 1620
O=P(O)(O)C(O)(CSc1ccncc1)P(=O)(O)O | > 10.3
CCCNC(P(=O)(O)O)P(=O)(O)O [(PROPYLAMINO)METHYLENEDIPHOSPHONIC ACID] | 7.21
Nc1ccc(CC(O)(P(=O)(O)O)P(=O)(O)O)cc1 | 2.71
O=P(O)(O)C(O)(Cn1ccnc1)P(=O)(O)O [ZOLEDRONIC ACID] | 80.9
O=P(O)(O)C(O)(Cc1ccccn1)P(=O)(O)O | 1.71
CCCCCCCCCNC(P(=O)(O)O)P(=O)(O)O [(NONYLAMINO)METHYLENEDIPHOSPHONIC ACID] | > 103
O=P(O)(O)C(NC1CCCCCCC1)P(=O)(O)O [(CYCLOOCTYLAMINO)METHYLENEDIPHOSPHONIC ACID] | 8.19
O=P(O)(O)C(N1CCCCC1)P(=O)(O)O | > 21.9
CCCCNC(P(=O)(O)O)P(=O)(O)O [(BUTYLAMINO)METHYLENEDIPHOSPHONIC ACID] | 2.78
NCCCCC(O)(P(=O)(O)O)P(=O)(O)O | 0.72
Cc1cccnc1NC(P(=O)(O)O)P(=O)(O)O | 4.02
CCC(C)CNC(P(=O)(O)O)P(=O)(O)O (stereo unspecified) | 10.8
NCCC(O)(P(=O)(O)O)P(=O)(O)O [PAMIDRONIC ACID] | 4.11
CC(C)CCNC(P(=O)(O)O)P(=O)(O)O [(ISOPENTYLAMINO)METHYLENEDIPHOSPHONIC ACID] | 3.56
O=P(O)(O)C(O)(Cc1ccccc1)P(=O)(O)O | > 10.3
CCCCC(O)(P(=O)(O)O)P(=O)(O)O | > 6.95
O=P(O)(O)C(O)(CCc1cccnc1)P(=O)(O)O | > 5.46
Cc1cc(C)nc(NC(P(=O)(O)O)P(=O)(O)O)c1 | 2.7

Test system: HFF
Assay: Inhibitory concentration against the growth of Toxoplasma gondii overexpressing FPPS enzyme in human foreskin fibroblast monolayer cells; (control = 1.1 uM, experiment 2)
Format: functional, cell-based
Details: not given
Procedure, shortened: as §1

Compound | IC50 [µM]
O=P(O)(O)C(O)(Cn1ccnc1)P(=O)(O)O [ZOLEDRONIC ACID] | 8.3

Test system: HFF
Assay: Inhibitory concentration against the growth of Toxoplasma gondii overexpressing FPPS enzyme in human foreskin fibroblast monolayer cells; (control = 0.15 uM, experiment 2)
Format: functional, cell-based
Details: not given
Procedure, shortened: as §1

Compound | IC50 [µM]
CCCCCCCCCC(O)(P(=O)(O)O)P(=O)(O)O | 0.57

Test system: HFF
Assay: Inhibitory concentration against the growth of Toxoplasma gondii overexpressing FPPS enzyme in human foreskin fibroblast monolayer cells; (control = 0.55 uM, experiment 3)
Format: functional, cell-based
Details: not given
Procedure, shortened: as §1

Compound | IC50 [µM]
CCCCCCCCCC(O)(P(=O)(O)O)P(=O)(O)O | 1.7

Test system: HFF
Assay: Inhibitory concentration against the growth of Toxoplasma gondii overexpressing FPPS enzyme in human foreskin fibroblast monolayer cells; (control = 0.60 uM, experiment 1)
Format: functional, cell-based
Details: not given
Procedure, shortened: as §1

Compound | IC50 [µM]
O=P(O)(O)C(O)(Cn1ccnc1)P(=O)(O)O [ZOLEDRONIC ACID] | 7.8

Test system: KB
Assay: Lethal dose required to inhibit the growth of human KB (nasopharyngeal carcinoma) cell line
Format: functional
Details: read-out: LD50 (the source's name)

Compound | CC50 [µM]
O=P(O)(O)C(N1CCCCCC1)P(=O)(O)O [N-(HEXAMETHYLENEIMINO)METHYLENEBISPHOSPHONIC ACID] | > 1100
NCCCCCC(O)(P(=O)(O)O)P(=O)(O)O [NERIDRONIC ACID] | 680
Cc1ccnc(NC(P(=O)(O)O)P(=O)(O)O)c1 | 137
O=P(O)(O)C(O)(Cc1ccncc1)P(=O)(O)O | 171
O=P(O)(O)C(NC1CC1)P(=O)(O)O [(CYCLOPROPYLAMINO)METHYLENEDIPHOSPHONIC ACID] | 246
O=P(O)(O)C(N1CCSCC1)P(=O)(O)O [THIOMORPHOLINOMETHYLENEDIPHOSPHONIC ACID] | > 1080
O=P(O)(O)C(Nc1ccccn1)P(=O)(O)O | 465
CCCCN(CC)C(P(=O)(O)O)P(=O)(O)O [(BUTYL(ETHYL)AMINO)METHYLENEDIPHOSPHONIC ACID] | > 1060
O=P(O)(O)C(Nc1nccc2ccccc12)P(=O)(O)O | 673
O=P(O)(O)C(NC1CCCCCC1)P(=O)(O)O [INCADRONIC ACID] | 166
O=P(O)(O)C(Nc1ccnc(O)c1)P(=O)(O)O | 257
CCCCCCCCCC(O)(P(=O)(O)O)P(=O)(O)O | > 892
O=P(O)(O)C(O)(CSc1ccncc1)P(=O)(O)O | > 746
CCCNC(P(=O)(O)O)P(=O)(O)O [(PROPYLAMINO)METHYLENEDIPHOSPHONIC ACID] | 499
Nc1ccc(CC(O)(P(=O)(O)O)P(=O)(O)O)cc1 | 218
O=P(O)(O)C(O)(Cn1ccnc1)P(=O)(O)O [ZOLEDRONIC ACID] | 63.7
O=P(O)(O)C(O)(Cc1ccccn1)P(=O)(O)O | 13.9
CCCCCCCCCNC(P(=O)(O)O)P(=O)(O)O [(NONYLAMINO)METHYLENEDIPHOSPHONIC ACID] | > 919
O=P(O)(O)C(NC1CCCCCCC1)P(=O)(O)O [(CYCLOOCTYLAMINO)METHYLENEDIPHOSPHONIC ACID] | 354
O=P(O)(O)C(N1CCCCC1)P(=O)(O)O | > 1120
CCCCNC(P(=O)(O)O)P(=O)(O)O [(BUTYLAMINO)METHYLENEDIPHOSPHONIC ACID] | 212
NCCCCC(O)(P(=O)(O)O)P(=O)(O)O | 91
Cc1cccnc1NC(P(=O)(O)O)P(=O)(O)O | 179
CCC(C)CNC(P(=O)(O)O)P(=O)(O)O (stereo unspecified) | 394
NCCC(O)(P(=O)(O)O)P(=O)(O)O [PAMIDRONIC ACID] | 156
CC(C)CCNC(P(=O)(O)O)P(=O)(O)O [(ISOPENTYLAMINO)METHYLENEDIPHOSPHONIC ACID] | 480
O=P(O)(O)C(O)(Cc1ccccc1)P(=O)(O)O | > 931
CCCCC(O)(P(=O)(O)O)P(=O)(O)O | > 1040
O=P(O)(O)C(O)(CCc1cccnc1)P(=O)(O)O | > 804
Cc1cc(C)nc(NC(P(=O)(O)O)P(=O)(O)O)c1 | 633

Test system: not listed separately
Assay: In vitro inhibitory concentration against the growth of Toxoplasma gondii in human foreskin fibroblast monolayer cells (HFF cells)
Format: functional, cell-based
Details: not given
Procedure, shortened: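 T. gondii 2F clone tachyzoites expressing β-galactosidase, kept in HFF in DMEM with 10% FBS, 2 mM glutamine and 1 mM pyruvate. Confluent HFF monolayers were given serially diluted drug in medium, then 10^4 filtered, needle-passed tachyzoites/mL, and held 48 h at 37 °C. Cells were lysed at 50 °C, and CPRG turnover was read at 570 nm. IC50 came from a hyperbolic fit of % inhibition against concentration.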

Compound | IC50 [µM]
O=P(O)(O)C(N1CCCCCC1)P(=O)(O)O [N-(HEXAMETHYLENEIMINO)METHYLENEBISPHOSPHONIC ACID] | 89.8
NCCCCCC(O)(P(=O)(O)O)P(=O)(O)O [NERIDRONIC ACID] | 59.7
Cc1ccnc(NC(P(=O)(O)O)P(=O)(O)O)c1 | 59
O=P(O)(O)C(O)(Cc1ccncc1)P(=O)(O)O | 3.5
O=P(O)(O)C(NC1CC1)P(=O)(O)O [(CYCLOPROPYLAMINO)METHYLENEDIPHOSPHONIC ACID] | 23.1
O=P(O)(O)C(N1CCSCC1)P(=O)(O)O [THIOMORPHOLINOMETHYLENEDIPHOSPHONIC ACID] | 161
O=P(O)(O)C(Nc1ccccn1)P(=O)(O)O | 44.6
CCCCN(CC)C(P(=O)(O)O)P(=O)(O)O [(BUTYL(ETHYL)AMINO)METHYLENEDIPHOSPHONIC ACID] | 132
O=P(O)(O)C(Nc1nccc2ccccc12)P(=O)(O)O | 20.9
O=P(O)(O)C(NC1CCCCCC1)P(=O)(O)O [INCADRONIC ACID] | 39.6
O=P(O)(O)C(Nc1ccnc(O)c1)P(=O)(O)O | 17.4
CCCCCCCCCC(O)(P(=O)(O)O)P(=O)(O)O | 0.55
O=P(O)(O)C(O)(CSc1ccncc1)P(=O)(O)O | 72.5
CCCNC(P(=O)(O)O)P(=O)(O)O [(PROPYLAMINO)METHYLENEDIPHOSPHONIC ACID] | 69.2
Nc1ccc(CC(O)(P(=O)(O)O)P(=O)(O)O)cc1 | 80.3
O=P(O)(O)C(O)(Cn1ccnc1)P(=O)(O)O [ZOLEDRONIC ACID] | 0.79
O=P(O)(O)C(O)(Cc1ccccn1)P(=O)(O)O | 8.11
CCCCCCCCCNC(P(=O)(O)O)P(=O)(O)O [(NONYLAMINO)METHYLENEDIPHOSPHONIC ACID] | 8.89
O=P(O)(O)C(NC1CCCCCCC1)P(=O)(O)O [(CYCLOOCTYLAMINO)METHYLENEDIPHOSPHONIC ACID] | 43.2
O=P(O)(O)C(N1CCCCC1)P(=O)(O)O | 51.2
CCCCNC(P(=O)(O)O)P(=O)(O)O [(BUTYLAMINO)METHYLENEDIPHOSPHONIC ACID] | 76.1
NCCCCC(O)(P(=O)(O)O)P(=O)(O)O | 126
Cc1cccnc1NC(P(=O)(O)O)P(=O)(O)O | 44.5
CCC(C)CNC(P(=O)(O)O)P(=O)(O)O (stereo unspecified) | 36.6
NCCC(O)(P(=O)(O)O)P(=O)(O)O [PAMIDRONIC ACID] | 38
CC(C)CCNC(P(=O)(O)O)P(=O)(O)O [(ISOPENTYLAMINO)METHYLENEDIPHOSPHONIC ACID] | 135
O=P(O)(O)C(O)(Cc1ccccc1)P(=O)(O)O | 90.2
CCCCC(O)(P(=O)(O)O)P(=O)(O)O | 150
O=P(O)(O)C(O)(CCc1cccnc1)P(=O)(O)O | 147
Cc1cc(C)nc(NC(P(=O)(O)O)P(=O)(O)O)c1 | 235

Reference: ChEMBL document CHEMBL1143625, “Bisphosphonate inhibitors of Toxoplasma gondi growth: in vitro, QSAR, and in vivo investigations” (J Med Chem, 2005)
